≈ marks a conversion by molar mass, not a printed value. Calls of active or inactive are those of the source. The calls are words filed in the database; no cut-off is given here.
How the values were obtained:
[1] = Cytotoxicity against human MOLT3 cells after 24 hrs by MTS assay; type: cell-based, MOLT-3
Outline: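 MOLT-3 cells (1 × 10^4) were exposed for 1 day in RPMI with 5% FBS to seven concentrations (1 ng/ml–1 mg/ml). MTS formazan formation was read at 490 nm after 1 h with reagent. Mean CC50 comes from three independent experiments.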

[2] = test system: Human T-cell leukemia virus type I; assay: Antiviral activity against Human T-cell leukemia/lymphoma virus type 1 infected in human PBMC assessed as inhibition of tax/rex gene expression at 22.93 ug/ml after 3 weeks post infection by quantitative real time RT-PCR; type: functional; settings: Primate T-lymphotropic virus 1, 504 h
[3] = test system: Human T-cell leukemia virus type I; assay: Antiviral activity against Human T-cell leukemia/lymphoma virus type 1 infected in human PBMC assessed as inhibition of tax/rex gene expression after 3 weeks post infection by quantitative real time RT-PCR; type: functional, organism-based; settings: Primate T-lymphotropic virus 1, 504 h
Outline: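 PBMC infected with HTLV-1. Compounds were added at infection onset, then at half concentration on days 3, 7 and 10 pi; the vehicle was up to 0.5% methanol. Cells were harvested 3 weeks pi and debris removed on a density gradient. tax/rex mRNA was measured by SYBR RQ-PCR normalized to GUSB (2^-ΔΔCt). RQ-IC50 came from three experiments, each in triplicate.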

[4] = test system: Human immunodeficiency virus 1; assay: Antiviral activity against HIV1 infected in human PBMC assessed as inhibition of gag gene expression at 0.23 ug/ml after 5 days post infection by conventional RT-PCR; settings: Human immunodeficiency virus 1, 120 h
[5] = test system: Human immunodeficiency virus 1; assay: Antiviral activity against HIV1 infected in human PBMC assessed as inhibition of gag gene expression after 5 days post infection by quantitative real time RT-PCR; type: functional, organism-based; settings: Human immunodeficiency virus 1, 120 h
Outline: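 Donor PBMC (HIV-, HBV-, HCV-seronegative) stimulated overnight with PHA 2 µg/ml, then infected 2 h with clarified H9/HIV-1IIIB supernatant (20 ng/ml p24), then cultured with IL2 20 U/ml. Compounds added 4 h pre-infection and re-added daily at half concentration; vehicle ≤0.5% methanol. Harvest day 5; gag mRNA by SYBR RQ-PCR vs GUSB (2^-ΔΔCt); three experiments in triplicate; IC50.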

[6] = Cytotoxicity against PHA-stimutated human PBMC after 24 hrs by MTS assay; type: cell-based; settings: PHA-stimulated PBMC
[7] = test system: Human immunodeficiency virus 1; assay: Antiviral activity against HIV1 infected in human PBMC assessed as inhibition of gag gene expression at 1 ug/ml after 5 days post infection by quantitative real time RT-PCR; type: functional, organism-based
Outline: (§1)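 PBMC were stimulated overnight with 2 µg/ml PHA and infected for 2 h with clarified H9/HIV-1IIIB supernatant at 20 ng/ml p24. They were then cultured with IL-2 20 U/ml. Compound was added 4 h before infection and re-added daily at half concentration, with 0.5% methanol as vehicle control. At 5 days pi, gag mRNA was measured by SYBR Green RQ-PCR in triplicate, normalized to GUSB (2^-ΔΔCt).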

[8] = Ratio of nevirapine CC50 to compound CC50 for human MOLT3 cells; type: ADME, cell-based, MOLT-3
[9] = test system: Human T-cell leukemia virus type I; assay: Ratio of IC50 for nevirapine to compound IC50 for Human T-cell leukemia/lymphoma virus type 1 reverse transcriptase activity
[10] = target: Human immunodeficiency virus type 1 reverse transcriptase (Human immunodeficiency virus 1, UniProt Q72547); assay: Inhibition of HIV1 3B reverse transcriptase activity
Outline: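 Commercial purified HIV-1 RT replaced the virion lysate in the same cell-free reverse transcription/20-cycle amplification assay. RTIC50 came from band densitometry over three independent experiments, with no compound pre-activation.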

[11] = Inhibition of Human T-cell leukemia/lymphoma virus type 1 reverse transcriptase activity infected in human MT2 cells assessed as level of p19 antigen; type: cell-based, Human T-cell leukemia virus type I; settings: Primate T-lymphotropic virus 1, MT2
[12] = Ratio of Lamivudine CC50 to compound CC50 for human MOLT3 cells; type: ADME, cell-based, MOLT-3
[13] = Ratio of CC50 for PHA-stimulated human PBMC to IC50 for HIV1 infected in human PBMC
[14] = test system: Human T-cell leukemia virus type I; assay: Antiviral activity against Human T-cell leukemia/lymphoma virus type 1 infected in human PBMC assessed as inhibition of tax/rex gene expression at 5 ug/ml after 3 weeks post infection by quantitative real time RT-PCR; type: functional, organism-based
Outline: (§2)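 Compound was added to PBMC cultures at the onset of HTLV-1 infection and re-added at half concentration on days 3, 7 and 10 pi, with 0.5% methanol as vehicle control. Cells were harvested 3 weeks pi and debris removed on a density gradient. Tax/rex mRNA was quantified by SYBR Green RT-PCR (40 cycles, 95/60 °C) against GUSB using the comparative Ct method.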

[15] = Ratio of zidovudine CC50 to compound CC50 for human MOLT3 cells; type: ADME, cell-based, MOLT-3
[16] = test system: Human immunodeficiency virus 1; assay: Antiviral activity against HIV1 infected in human PBMC assessed as inhibition of gag gene expression at 0.27 ug/ml after 5 days post infection by quantitative real time RT-PCR; type: functional; settings: Human immunodeficiency virus 1, 120 h
[17] = test system: Human T-cell leukemia virus type I; assay: Antiviral activity against Human T-cell leukemia/lymphoma virus type 1 infected in human PBMC assessed as inhibition of tax/rex gene expression at 10 ug/ml after 3 weeks post infection by quantitative real time RT-PCR; type: functional, organism-based; outline: as §2
[18] = test system: Human immunodeficiency virus 1; assay: Antiviral activity against HIV1 infected in human PBMC assessed as inhibition of gag gene expression at 10 ug/ml after 5 days post infection by quantitative real time RT-PCR; type: functional, organism-based; outline: as §1
[19] = test system: Human T-cell leukemia virus type I; assay: Antiviral activity against Human T-cell leukemia/lymphoma virus type 1 infected in human PBMC assessed as inhibition of tax/rex gene expression at 0.27 ug/ml after 3 weeks post infection by quantitative real time RT-PCR; type: functional; settings: Primate T-lymphotropic virus 1, 504 h

Q: For Nc1ccn([C@@H]2CS[C@H](CO)O2)c(=O)n1 [LAMIVUDINE], which CC50 at 24 h [1] is on record?
A: 5.94 µg/mL (≈ 25.9 µM)

Q: What about the inhibition at 22.93 µg/mL [2] of the same compound?
A: 100%

Q: And the IC50 [3]?
A: 14.2 µg/mL (≈ 62.1 µM)

Q: And the inhibition at 0.23 µg/mL [4]?
A: 100%

Q: And the IC50 [5]?
A: 0.19 µg/mL (≈ 0.829 µM)

Q: What about the CC50 at 24 h [6] of the same compound?
A: 53 µg/mL (≈ 231 µM)

Q: Which results are given for CC1(C)O[C@H]2CC(=O)OC[C@]23[C@H]2CC[C@@]4(C)[C@H](c5ccoc5)OC(=O)[C@H]5O[C@]54[C@]2(C)C(=O)C[C@@H]13 [LIMONIN]?
A: inhibition [7]: Active; CC50 at 24 h [1]: 202 µg/mL (≈ 428 µM); selectivity ratio [8]: 10; Ratio IC50 [9]: > 1000; IC50 [10]: 8.99 nM; IC50 [3]: 1.07 µg/mL (≈ 2.27 µM); IC50 [11]: 0.00031 µg/mL (≈ 0.000659 µM); selectivity ratio [12]: 33; Ratio CC50/IC50 [13]: 450; inhibition [14]: Active; selectivity ratio [15]: 62; IC50 [5]: 0.92 µg/mL (≈ 1.96 µM); CC50 at 24 h [6]: 452 µg/mL (≈ 960 µM)

Q: Which CC50 at 24 h [1] does the source give for Cc1ccnc2c1NC(=O)c1cccnc1N2C1CC1 [NEVIRAPINE] here?
A: 20.1 µg/mL (≈ 75.3 µM)

Q: And the inhibition at 0.27 µg/mL [16]?
A: 100%

Q: What about the IC50 [11] of the same compound?
A: > 0.266 µg/mL

Q: And the CC50 at 24 h [6]?
A: 40.9 µg/mL (≈ 154 µM)

Q: Which CC50 at 24 h [1] does the source give for CC(=O)O[C@H]1CC(=O)OC(C)(C)[C@@H]2CC(=O)[C@]3(C)[C@H](CC[C@@]4(C)[C@@H](c5ccoc5)OC(=O)[C@H]5O[C@]543)[C@@]12C [NOMILIN] here?
A: 756 µg/mL (≈ 1470 µM)

Q: What about the selectivity ratio [8] of the same compound?
A: 40

Q: And the IC50 [10]?
A: 6.65 nM

Q: What about the IC50 [3] of the same compound?
A: 3.98 µg/mL (≈ 7.73 µM)

Q: And the IC50 [11]?
A: 0.0026 µg/mL (≈ 0.00505 µM)

Q: And the selectivity ratio [12]?
A: 130

Q: And the selectivity ratio [15]?
A: 230

Q: What about the inhibition [17] of the same compound?
A: Active

Q: What about the IC50 [5] of the same compound?
A: 13 µg/mL (≈ 25.3 µM)

Q: What about the inhibition [18] of the same compound?
A: Active

Q: And the CC50 at 24 h [6]?
A: 692 µg/mL (≈ 1340 µM)

Q: With Cc1cn([C@H]2C[C@H](N=[N+]=[N-])[C@@H](CO)O2)c(=O)[nH]c1=O [ZIDOVUDINE] as the compound, how does the CC50 at 24 h [1] read?
A: 3.24 µg/mL (≈ 12.1 µM)

Q: What about the inhibition at 0.27 µg/mL [16] of the same compound?
A: 100%

Q: What about the inhibition at 0.27 µg/mL [19] of the same compound?
A: 100%

Q: And the IC50 [3]?
A: 0.16 µg/mL (≈ 0.599 µM)

Q: And the CC50 at 24 h [6]?
A: 31.2 µg/mL (≈ 117 µM)

From ChEMBL document CHEMBL1687924, “Antiviral activity of seed extract from Citrus bergamia towards human retroviruses” (Bioorg Med Chem, 2011)
